What is called EC50 is the concentration giving half of the maximal effect. In general, solubility refers to the concentration that dissolves in the medium under given conditions. Read a high solubility as a readily soluble substance.

This is an account of results in ChEMBL document CHEMBL5346886 (Eur J Med Chem, 2023).

≈ marks a conversion by molar mass, not a printed value. Calls of active or inactive are those of the source. No cut-off for these calls is given here.

Series [1] in a line: Drug distribution in BALB/c mouse lung assessed as hydrolyzed ibuprofen metabolite at 200 mg/kg, po administered as single dose and measured after 1 hrs by LC-MS/MS analysis. Type of series: ADME, organism-based. The conditions noted are these: in vivo.
Series [2] in a line: Drug metabolism in Sprague-Dawley rat assessed as hydrolysis-mediated GS-441524 metabolite formation at 25 mg/kg, po administered as single dose and measured after 24 hrs by LC-MS/MS analysis. Type of series: ADME, organism-based. The conditions noted are these: in vivo. In short, it runs like this:
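Male SD rats (n = 3), fasted 12 h, dosed intragastrically; jugular vein blood into EDTA-K2 tubes at 0.25, 0.5, 1, 2, 3, 4, 6, 8 and 24 h; plasma protein-precipitated with acetonitrile, filtered, analytes measured by LC/MS/MS; noncompartmental PK analysis; mean ± SD.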

The nature of series [3]: Stability in human plasma assessed as half-life. The series is classed as ADME, cell-free.
Series [4] relates to Transmissible gastroenteritis virus. Description: Antiviral activity against Transmissible gastroenteritis virus infected in ST cells assessed as reduction in viral copy pre-infected with cells for 1 hrs followed by compound addition and measured after 48 hrs by RT-qPCR analysis. The series is classed as functional, organism-based. The conditions noted are these: Alphacoronavirus 1, ST. In short, it runs like this:
(§1)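 CRFK cells (CCoV, FIPV) or ST cells (TGEV) were grown in DMEM with 10% FBS at 37 °C, 5% CO2. At 80% confluence they were washed in serum-free medium and infected at MOI 0.01 for 1 h at 37 °C. Compounds were then added at 0.1–100 μmol/L, with DMSO as blank. After 48 h, cells and supernatants were analysed by qRT-PCR. Inhibition came from viral copy number, and EC50 from curve fitting.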

Series [5] in a line: Drug distribution in BALB/c mouse kidney assessed as hydrolyzed GS-441524 metabolite at 200 mg/kg, po administered as single dose and measured after 1 hrs by LC-MS/MS analysis. The conditions noted are these: in vivo. The series is classed as ADME, organism-based.
Series [6] has as its system Murine hepatitis virus. Briefly: Antiviral activity against murine hepatitis virus-A59 infected in BALB/c mouse assessed as reduction in IFN-gamma production in liver at 10 to 100 mg/kg, po administered once daily one hour post infection and measured after 3 days by ELISA analysis. The series is classed as functional, organism-based. The conditions noted are these: dose 10-100 mg/kg, time 3.0 day. A digest of the protocol: (§2)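 MHV-A59 was inoculated intranasally into male BALB/c mice (30 μL, TCID50 = 10−7.125/100 μL), with oral dosing once daily from 1 hpi for four days. At 3 dpi, 0.1 g lung or liver from 4 mice per group was homogenized in 0.9 mL water at 4 °C and centrifuged. Supernatant IFN-β was read by ELISA; TNF-α, IFN-γ, IL-1β, IL-6 and CXCL10 by multi-analyte kit, with OD 450 nm against standards.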

For series [7], the system named is Murine hepatitis virus. Description: Antiviral activity against murine hepatitis virus-A59 infected in BALB/c mouse assessed as reduction in TNF-alpha production in liver at 10 to 100 mg/kg, po administered once daily one hour post infection and measured after 3 days by ELISA analysis. Type of series: functional, organism-based. The conditions noted are these: dose 10-100 mg/kg, time 3.0 day. A digest of the protocol:
as §2
A general note: In an ELISA, binding on a coated surface is turned into a signal by an enzyme label.

Series [8] deals with Feline infectious peritonitis virus. Description: Antiviral activity against Feline infectious peritonitis virus infected in CRFK cells assessed as reduction in viral copy pre-infected with cells for 1 hrs followed by compound addition and measured after 48 hrs by RT-qPCR analysis. The series is classed as functional, organism-based. The conditions noted are these: Alphacoronavirus 1, CRFK. In short, it runs like this: as §1
Background: In qPCR the cycle at which signal appears reflects the starting amount.

Series [9] relates to Murine hepatitis virus. Briefly: Potency index, ratio of GS-441524 EC50 to test compound EC50 for antiviral activity against Murine hepatitis virus-A59 infected in mouse L929 cells assessed as reduction in viral copy pre-infected with cell for 1 hrs followed by compound addition and measured after 48 hrs by RT-qPCR analysis. Type of series: functional.
The subject of series [10] is Murine hepatitis virus. Description: Antiviral activity against murine hepatitis virus-A59 infected in BALB/c mouse assessed as reduction in mortality at 10 to 200 mg/kg, po administered once daily one hour post infection and measured after 23 days. Type of series: functional, organism-based. The conditions noted are these: dose 10-200 mg/kg, time 23.0 day. A digest of the protocol: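 After intranasal MHV-A59 inoculation (30 μL, TCID50 = 10−7.125/100 μL), 3–4-week-old male BALB/c mice received oral drug or vehicle once daily from 1 hpi for four days, 12 per group. The remaining mice were monitored daily for body weight, clinical signs and death until 23 dpi; survival curves were plotted.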

Series [11] is described as follows: Solubility of the compound. Type of series: physicochemical.
Series [12] has as its system Murine hepatitis virus. Description: Antiviral activity against murine hepatitis virus-A59 infected in BALB/c mouse assessed as reduction in IL-6 production in lungs at 200 mg/kg, po administered once daily one hour post infection and measured after 3 days by ELISA analysis. The series is classed as functional, organism-based. The conditions noted are these: time 3.0 day. In short, it runs like this: as §2

In series [13] the test system is Murine hepatitis virus. Description: Antiviral activity against murine hepatitis virus-A59 infected in BALB/c mouse assessed as reduction in IL-1beta production in liver at 10 to 100 mg/kg, po administered once daily one hour post infection and measured after 3 days by ELISA analysis. Type of series: functional, organism-based. The conditions noted are these: dose 10-100 mg/kg, time 3.0 day. In short, it runs like this:
as §2

The subject of series [14] is Murine hepatitis virus. Briefly: Antiviral activity against murine hepatitis virus-A59 infected in BALB/c mouse assessed as reduction in IFN-beta production in lungs at 200 mg/kg, po administered once daily one hour post infection and measured after 3 days by ELISA analysis. Type of series: functional, organism-based. The conditions noted are these: time 3.0 day. In short, it runs like this: as §2

Series [15] relates to Murine hepatitis virus. Description: Antiviral activity against murine hepatitis virus-A59 infected in BALB/c mouse assessed as remission of fulminant hepatitis in liver at 200 mg/kg, po administered once daily one hour post infection and measured after 3 days by H&E staining based analysis. The conditions noted are these: time 3.0 day. Type of series: functional, organism-based. A digest of the protocol: (§3)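 In male BALB/c mice (3–4 weeks), MHV-A59 was given intranasally (30 μL, TCID50 = 10−7.125/100 μL). Oral dosing once daily in a Cremophor EL/PBS/DMSO vehicle began at 1 hpi and lasted four days. At 3 dpi, lungs and livers from 4 mice per group were fixed in zinc formalin and paraffin-embedded. Sections of about 4 μm were stained with H&E and examined at 200× and 400×.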

The nature of series [16]: Drug metabolism in Sprague-Dawley rat assessed as hydrolysis-mediated GS-441524 metabolite formation at 5 mg/kg, iv administered as single dose and measured after 24 hrs by LC-MS/MS analysis. The conditions noted are these: in vivo. Type of series: ADME, organism-based.
Series [17] deals with Murine hepatitis virus. Description: Antiviral activity against murine hepatitis virus-A59 infected in BALB/c mouse assessed as reduction in IFN-gamma production in lungs at 200 mg/kg, po administered once daily one hour post infection and measured after 3 days by ELISA analysis. Type of series: functional, organism-based. The conditions noted are these: time 3.0 day. In short, it runs like this:
as §2

Series [18] relates to Murine hepatitis virus. Description: Antiviral activity against murine hepatitis virus-A59 infected in BALB/c mouse assessed as reduction in TNF-alpha production in lungs at 200 mg/kg, po administered once daily one hour post infection and measured after 3 days by ELISA analysis. The series is classed as functional, organism-based. The conditions noted are these: time 3.0 day. In short, it runs like this: as §2

Series [19] in a line: Drug distribution in BALB/c mouse liver assessed as hydrolyzed GS-441524 metabolite at 200 mg/kg, po administered as single dose and measured after 1 hrs by LC-MS/MS analysis. The conditions noted are these: in vivo. Type of series: ADME, organism-based.
For series [20], the system named is Murine hepatitis virus. Description: Antiviral activity against murine hepatitis virus-A59 infected in BALB/c mouse assessed as reduction in CXCL10 production in lungs at 200 mg/kg, po administered once daily one hour post infection and measured after 3 days by ELISA analysis. The series is classed as functional, organism-based. The conditions noted are these: time 3.0 day. In short, it runs like this: as §2

For series [21], the system named is Murine hepatitis virus. Briefly: Antiviral activity against murine hepatitis virus-A59 infected in BALB/c mouse assessed as remission of hepatocyte necrosis at 200 mg/kg, po administered once daily one hour post infection and measured after 3 days by H&E staining based analysis. The conditions noted are these: time 3.0 day. The series is classed as functional, organism-based. A digest of the protocol:
as §3

For series [22], the system named is Murine hepatitis virus. Briefly: Antiviral activity against murine hepatitis virus-A59 infected in BALB/c mouse assessed as alleviation of interstitial pneumonia in lungs at 200 mg/kg, po administered once daily one hour post infection and measured after 3 days by H&E staining based analysis. The series is classed as functional, organism-based. The conditions noted are these: time 3.0 day. A digest of the protocol: as §3

On to `CC(C)Cc1ccc(C(C)C(=O)OC[C@H]2O[C@@](C#N)(c3ccc4c(N)ncnn34)[C@H](O)[C@@H]2O)cc1` (some centres not stated), for which the Drug uptake result in series [1], in series [5] and in [19] was “Active” in each case. Also, the Drug metabolism result in [2] and in series [16] was “Metabolite_Detected” in each case. Also, the t1/2 in [3] turned out to be 4.4173 h. Moreover, the EC50 amounted to 3.78 µM in series [4] and 7.34 µM in series [8]. For the same molecule, the outcome with Murine hepatitis virus [6], with Murine hepatitis virus [7], in the series with Murine hepatitis virus [10], in the series with Murine hepatitis virus [12], in the series with Murine hepatitis virus [13] and in the series with Murine hepatitis virus [14] was Active. For the same molecule, the outcome in the series with Murine hepatitis virus [15], in the series with Murine hepatitis virus [17], with Murine hepatitis virus [18], with Murine hepatitis virus [20], in the series with Murine hepatitis virus [21] and with Murine hepatitis virus [22] was Active. The “Ratio EC50” value with Murine hepatitis virus [9] was 8. Also, the concentration in solution in series [11] (solubility) was 49.9 µM (≈ 23.9 µg/mL).
